Measurements published in ChEMBL document CHEMBL2375313, “Synthesis, in vitro antitumor evaluation and DNA-binding study of novel tetrahydroquinolines and some derived tricyclic and tetracyclic ring systems” (Eur J Med Chem, 2013).

Experiments:
Format in all cases: functional
[1] = system: SNB-19; test: Cytotoxicity against human SNB19 cells assessed as growth inhibition at 10 uM after 48 hrs by sulphorhodamine B assay; conditions: SNB-19, 48 h, read-out: GI
Outline: (§1)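 NCI-60 one-dose screen per the NCI Drug Evaluation Branch protocol. Cells given a single 10 µM concentration with 48 h continuous exposure. Growth estimated by sulphorhodamine B protein assay. Result expressed as percentage growth inhibition relative to untreated growth.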

[2] = system: SK-MEL-2; test: Cytotoxicity against human SK-MEL-2 cells assessed as growth inhibition at 10 uM after 48 hrs by sulphorhodamine B assay; conditions: SK-MEL-2, 48 h, read-out: GI; outline: as §1
[3] = system: HT-29; test: Cytotoxicity against human HT-29 cells assessed as growth inhibition at 10 uM after 48 hrs by sulphorhodamine B assay; conditions: HT-29, 48 h, read-out: GI; outline: as §1
[4] = system: IGROV-1; test: Cytotoxicity against human IGROV1 cells assessed as growth inhibition at 10 uM after 48 hrs by sulphorhodamine B assay; conditions: IGROV-1, 48 h, read-out: GI; outline: as §1
[5] = system: RPMI-8226; test: Cytotoxicity against human RPMI8226 cells assessed as growth inhibition at 10 uM after 48 hrs by sulphorhodamine B assay; conditions: RPMI-8226, 48 h, read-out: GI; outline: as §1
[6] = system: MDA-MB-468; test: Cytotoxicity against human MDA-MB-468 cells assessed as growth inhibition at 10 uM after 48 hrs by sulphorhodamine B assay; conditions: MDA-MB-468, 48 h, read-out: GI; outline: as §1
[7] = system: MDA-MB-435; test: Cytotoxicity against human MDA-MB-435 cells assessed as growth inhibition at 10 uM after 48 hrs by sulphorhodamine B assay; conditions: MDA-MB-435, 48 h, read-out: GI; outline: as §1
[8] = system: HOP-92; test: Cytotoxicity against human HOP92 cells assessed as growth inhibition at 10 uM after 48 hrs by sulphorhodamine B assay; conditions: HOP-92, 48 h, read-out: GI; outline: as §1
[9] = system: LOX IMVI; test: Cytotoxicity against human LOXIMVI cells assessed as growth inhibition at 10 uM after 48 hrs by sulphorhodamine B assay; conditions: read-out: GI; outline: as §1
[10] = system: Hs-578T; test: Cytotoxicity against human Hs578T cells assessed as growth inhibition at 10 uM after 48 hrs by sulphorhodamine B assay; conditions: read-out: GI; outline: as §1
[11] = system: U-251; test: Cytotoxicity against human U251 cells assessed as growth inhibition at 10 uM after 48 hrs by sulphorhodamine B assay; conditions: U-251, 48 h, read-out: GI; outline: as §1
[12] = system: UO-31; test: Cytotoxicity against human UO31 cells assessed as growth inhibition at 10 uM after 48 hrs by sulphorhodamine B assay; conditions: UO-31, 48 h, read-out: GI; outline: as §1
[13] = system: NCI-H522; test: Cytotoxicity against human NCI-H522 cells assessed as growth inhibition at 10 uM after 48 hrs by sulphorhodamine B assay; conditions: NCI-H522, 48 h, read-out: GI; outline: as §1
[14] = system: A498; test: Cytotoxicity against human A498 cells assessed as growth inhibition at 10 uM after 48 hrs by sulphorhodamine B assay; conditions: A498, 48 h, read-out: GI; outline: as §1
[15] = system: CCRF-CEM; test: Cytotoxicity against human CCRF-CEM cells assessed as growth inhibition at 10 uM after 48 hrs by sulphorhodamine B assay; conditions: read-out: GI; outline: as §1
[16] = system: SK-OV-3; test: Cytotoxicity against human SKOV3 cells assessed as growth inhibition at 10 uM after 48 hrs by sulphorhodamine B assay; conditions: SK-OV-3, 48 h, read-out: GI; outline: as §1
[17] = system: OVCAR-5; test: Cytotoxicity against human OVCAR5 cells assessed as growth inhibition at 10 uM after 48 hrs by sulphorhodamine B assay; conditions: OVCAR-5, 48 h, read-out: GI; outline: as §1
[18] = system: M14; test: Cytotoxicity against human M14 cells assessed as growth inhibition at 10 uM after 48 hrs by sulphorhodamine B assay; conditions: M14, 48 h, read-out: GI; outline: as §1
[19] = system: SNB-75; test: Cytotoxicity against human SNB75 cells assessed as growth inhibition at 10 uM after 48 hrs by sulphorhodamine B assay; conditions: SNB-75, 48 h, read-out: GI; outline: as §1
[20] = system: MCF7; test: Cytotoxicity against human MCF7 cells assessed as growth inhibition at 10 uM after 48 hrs by sulphorhodamine B assay; conditions: MCF7, 48 h, read-out: GI; outline: as §1
[21] = system: HCT-116; test: Cytotoxicity against human HCT116 cells assessed as growth inhibition at 10 uM after 48 hrs by sulphorhodamine B assay; conditions: HCT-116, 48 h, read-out: GI; outline: as §1
[22] = system: DU-145; test: Cytotoxicity against human DU145 cells assessed as growth inhibition at 10 uM after 48 hrs by sulphorhodamine B assay; conditions: DU-145, 48 h, read-out: GI; outline: as §1
[23] = system: SR; test: Cytotoxicity against human SR cells assessed as growth inhibition at 10 uM after 48 hrs by sulphorhodamine B assay; conditions: read-out: GI; outline: as §1
[24] = system: SF-295; test: Cytotoxicity against human SF295 cells assessed as growth inhibition at 10 uM after 48 hrs by sulphorhodamine B assay; conditions: SF-295, 48 h, read-out: GI; outline: as §1
[25] = system: ACHN; test: Cytotoxicity against human ACHN cells assessed as growth inhibition at 10 uM after 48 hrs by sulphorhodamine B assay; conditions: read-out: GI; outline: as §1
[26] = system: CAKI-1; test: Cytotoxicity against human Caki1 cells assessed as growth inhibition at 10 uM after 48 hrs by sulphorhodamine B assay; conditions: CAKI-1, 48 h, read-out: GI; outline: as §1
[27] = system: T47D; test: Cytotoxicity against human T47D cells assessed as growth inhibition at 10 uM after 48 hrs by sulphorhodamine B assay; conditions: read-out: GI; outline: as §1
[28] = system: MOLT-4; test: Cytotoxicity against human MOLT4 cells assessed as growth inhibition at 10 uM after 48 hrs by sulphorhodamine B assay; conditions: MOLT-4, 48 h, read-out: GI; outline: as §1
[29] = system: RXF 393; test: Cytotoxicity against human RXF393 cells assessed as growth inhibition at 10 uM after 48 hrs by sulphorhodamine B assay; conditions: RXF 393, 48 h, read-out: GI; outline: as §1
[30] = system: SF-268; test: Cytotoxicity against human SF268 cells assessed as growth inhibition at 10 uM after 48 hrs by sulphorhodamine B assay; conditions: SF-268, 48 h, read-out: GI; outline: as §1
[31] = Cytotoxicity against human EKVX cells assessed as growth inhibition at 10 uM after 48 hrs by sulphorhodamine B assay; conditions: read-out: GI; outline: as §1
[32] = system: NCI-H23; test: Cytotoxicity against human NCI-H23 cells assessed as growth inhibition at 10 uM after 48 hrs by sulphorhodamine B assay; conditions: NCI-H23, 48 h, read-out: GI; outline: as §1
[33] = system: SK-MEL-5; test: Cytotoxicity against human SK-MEL-5 cells assessed as growth inhibition at 10 uM after 48 hrs by sulphorhodamine B assay; conditions: SK-MEL-5, 48 h, read-out: GI; outline: as §1
[34] = system: OVCAR-4; test: Cytotoxicity against human OVCAR4 cells assessed as growth inhibition at 10 uM after 48 hrs by sulphorhodamine B assay; conditions: OVCAR-4, 48 h, read-out: GI; outline: as §1
[35] = system: A549; test: Cytotoxicity against human A549 cells assessed as growth inhibition at 10 uM after 48 hrs by sulphorhodamine B assay; conditions: A549, 48 h, read-out: GI; outline: as §1
[36] = system: NCI/ADR-RES; test: Cytotoxicity against human NCI/ADR-RES cells assessed as growth inhibition at 10 uM after 48 hrs by sulphorhodamine B assay; conditions: read-out: GI; outline: as §1
[37] = system: UACC-62; test: Cytotoxicity against human UACC62 cells assessed as growth inhibition at 10 uM after 48 hrs by sulphorhodamine B assay; conditions: UACC-62, 48 h, read-out: GI; outline: as §1
[38] = system: K562; test: Cytotoxicity against human K562 cells assessed as growth inhibition at 10 uM after 48 hrs by sulphorhodamine B assay; conditions: K562, 48 h, read-out: GI; outline: as §1
[39] = system: PC-3; test: Cytotoxicity against human PC3 cells assessed as growth inhibition at 10 uM after 48 hrs by sulphorhodamine B assay; conditions: PC-3, 48 h, read-out: GI; outline: as §1
[40] = system: HL-60(TB); test: Cytotoxicity against human HL-60(TB) cells assessed as growth inhibition at 10 uM after 48 hrs by sulphorhodamine B assay; conditions: HL-60, 48 h, read-out: GI
Outline: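 NCI-60 one-dose primary screen run to the Drug Evaluation Branch protocol. Cells are exposed to a single 10 µM concentration for 48 h continuously, and growth is read by SRB protein assay. Data are reported as percent growth of treated cells, expressed as % growth inhibition.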

[41] = system: HCT-15; test: Cytotoxicity against human HCT15 cells assessed as growth inhibition at 10 uM after 48 hrs by sulphorhodamine B assay; conditions: HCT-15, 48 h, read-out: GI; outline: as §1

CC1CCCc2c1nc(N)c(C#N)c2-c1ccc(Cl)cc1 (configuration not stated)
inhibition of growth at 10 µM [1]: 20.5% | inhibition of growth at 10 µM [2]: 15% | inhibition of growth at 10 µM [3]: < 10% | inhibition of growth at 10 µM [4]: < 10% | inhibition of growth at 10 µM [5]: 18.2% | inhibition of growth at 10 µM [6]: 36.5% | inhibition of growth at 10 µM [7]: < 10% | inhibition of growth at 10 µM [8]: 10% | inhibition of growth at 10 µM [9]: < 10% | inhibition of growth at 10 µM [10]: 25% | inhibition of growth at 10 µM [11]: < 10% | inhibition of growth at 10 µM [12]: < 10% | inhibition of growth at 10 µM [13]: < 10% | inhibition of growth at 10 µM [14]: 21.7% | inhibition of growth at 10 µM [15]: 13.3% | inhibition of growth at 10 µM [16]: < 10% | inhibition of growth at 10 µM [17]: < 10% | inhibition of growth at 10 µM [18]: < 10% | inhibition of growth at 10 µM [19]: 26.8% | inhibition of growth at 10 µM [20]: 31.5% | inhibition of growth at 10 µM [21]: < 10% | inhibition of growth at 10 µM [22]: < 10% | inhibition of growth at 10 µM [23]: < 10% | inhibition of growth at 10 µM [24]: < 10% | inhibition of growth at 10 µM [25]: < 10% | inhibition of growth at 10 µM [26]: < 10% | inhibition of growth at 10 µM [27]: 17.2% | inhibition of growth at 10 µM [28]: < 10% | inhibition of growth at 10 µM [29]: < 10% | inhibition of growth at 10 µM [30]: 11.3% | inhibition of growth at 10 µM [31]: 39.5% | inhibition of growth at 10 µM [32]: < 10% | inhibition of growth at 10 µM [33]: < 10% | inhibition of growth at 10 µM [34]: 10.1% | inhibition of growth at 10 µM [35]: < 10% | inhibition of growth at 10 µM [36]: < 10% | inhibition of growth at 10 µM [37]: 24.2% | inhibition of growth at 10 µM [38]: 11.8% | inhibition of growth at 10 µM [39]: < 10% | inhibition of growth at 10 µM [40]: < 10% | inhibition of growth at 10 µM [41]: < 10%

CC1CCCc2c1nc1ncnc(N)c1c2-c1ccc(Cl)cc1 (configuration not stated)
inhibition of growth at 10 µM [1]: 21.3% | inhibition of growth at 10 µM [2]: < 10% | inhibition of growth at 10 µM [3]: 13.3% | inhibition of growth at 10 µM [4]: < 10% | inhibition of growth at 10 µM [5]: 21.3% | inhibition of growth at 10 µM [6]: 20% | inhibition of growth at 10 µM [7]: < 10% | inhibition of growth at 10 µM [8]: 25.3% | inhibition of growth at 10 µM [9]: < 10% | inhibition of growth at 10 µM [10]: 14.7% | inhibition of growth at 10 µM [11]: 14.5% | inhibition of growth at 10 µM [12]: 10.1% | inhibition of growth at 10 µM [13]: 11% | inhibition of growth at 10 µM [14]: 27.7% | inhibition of growth at 10 µM [15]: 22.2% | inhibition of growth at 10 µM [16]: 12% | inhibition of growth at 10 µM [17]: < 10% | inhibition of growth at 10 µM [18]: < 10% | inhibition of growth at 10 µM [19]: 21.5% | inhibition of growth at 10 µM [20]: < 10% | inhibition of growth at 10 µM [21]: 14% | inhibition of growth at 10 µM [22]: < 10% | inhibition of growth at 10 µM [23]: < 10% | inhibition of growth at 10 µM [24]: < 10% | inhibition of growth at 10 µM [25]: < 10% | inhibition of growth at 10 µM [26]: < 10% | inhibition of growth at 10 µM [27]: 40% | inhibition of growth at 10 µM [28]: < 10% | inhibition of growth at 10 µM [29]: 11% | inhibition of growth at 10 µM [30]: 12.3% | inhibition of growth at 10 µM [31]: < 10% | inhibition of growth at 10 µM [32]: < 10% | inhibition of growth at 10 µM [33]: 10.2% | inhibition of growth at 10 µM [34]: 17.8% | inhibition of growth at 10 µM [35]: < 10% | inhibition of growth at 10 µM [36]: < 10% | inhibition of growth at 10 µM [37]: 13.8% | inhibition of growth at 10 µM [38]: 25% | inhibition of growth at 10 µM [39]: 24.2% | inhibition of growth at 10 µM [40]: 12.4% | inhibition of growth at 10 µM [41]: 10%
